Experimental data taken from ChEMBL document CHEMBL2331168, “Anticonvulsant evaluation of aminoalkanol derivatives of 2- and 4-methylxanthone” (Bioorg Med Chem, 2013).
The source made the active and inactive calls.

Assays:
Rattus norvegicus [1] = assay: Anticonvulsant activity in Sprague-Dawley rat assessed as protection against maximal electroshock-induced seizures at 30 mg/kg, po after 4 hrs; assay type: functional, organism-based; design: dose 30 mg/kg
Summary of the method: (§1)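 Male Sprague-Dawley rats dosed orally at 30 mg/kg and tested at 0.25, 0.5, 1, 2 and 4 h. Seizures were induced by 60 Hz alternating current at 150 mA for 0.2 s through corneal electrodes, after a drop of 0.9% NaCl in each eye. Protection meant abolition of hindlimb tonic extension. Reported as protected/tested, usually 4 rats per time point.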

Rattus norvegicus [2] = assay: Anticonvulsant activity in Sprague-Dawley rat assessed as protection against maximal electroshock-induced seizures at 30 mg/kg, po after 1 hr; assay type: functional, organism-based; design: dose 30 mg/kg; summary of the method: as §1
Rattus norvegicus [3] = assay: Anticonvulsant activity in Sprague-Dawley rat assessed as protection against maximal electroshock-induced seizures at 30 mg/kg, po after 0.25 hrs; assay type: functional, organism-based; design: dose 30 mg/kg; summary of the method: as §1
Mus musculus [4] = assay: Neurotoxicity in albino mouse assessed as minimal motor impairment at 300 mg/kg, ip after 4 hrs by rotorod test; assay type: toxicity, organism-based; design: dose 300 mg/kg, route intraperitoneal; conditions: in vivo
Summary of the method: (§2)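 Male albino mice (Carworth Farms No. 1) were dosed ip with suspensions in 0.5% methylcellulose and put on a 1 in. knurled rod rotating at 6 rpm at set times after dosing. Neurotoxicity meant failure to stay on the rod for at least 1 min in each of three trials. Scored as impaired/tested.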

Mus musculus [5] = assay: Neurotoxicity in albino mouse assessed as minimal motor impairment at 100 mg/kg, ip after 4 hrs by rotorod test; assay type: toxicity, organism-based; design: dose 100 mg/kg, route intraperitoneal; conditions: in vivo; summary of the method: as §2
Mus musculus [6] = assay: Neurotoxicity in albino mouse assessed as minimal motor impairment at 30 mg/kg, ip after 4 hrs by rotorod test; assay type: toxicity, organism-based; design: dose 30 mg/kg, route intraperitoneal; conditions: in vivo; summary of the method: as §2
Mus musculus [7] = assay: Neurotoxicity in albino mouse assessed as minimal motor impairment at 300 mg/kg, ip after 0.5 hrs by rotorod test; assay type: toxicity, organism-based; design: dose 300 mg/kg, route intraperitoneal; conditions: in vivo; summary of the method: as §2
Mus musculus [8] = assay: Anticonvulsant activity in albino mouse assessed as protection against subcutaneous pentetrazole-induced seizures at 100 mg/kg, ip after 4 hrs; assay type: functional, organism-based; design: dose 100 mg/kg
Summary of the method: (§3)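 Male albino mice (Carworth Farms No. 1) received compound ip in 0.5% methylcellulose, then pentetrazole 85 mg/kg sc in 0.9% NaCl at 0.5 or 4 h. Mice were watched for at least 30 min. Protection meant no threshold seizure, defined as a single clonic spasm lasting at least 5 s. Scored as protected/tested.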

Mus musculus [9] = assay: Anticonvulsant activity in albino mouse assessed as protection against subcutaneous pentetrazole-induced seizures at 300 mg/kg, ip after 0.5 hrs; assay type: functional, organism-based; design: dose 300 mg/kg; summary of the method: as §3
Mus musculus [10] = assay: Anticonvulsant activity in albino mouse assessed as protection against subcutaneous pentetrazole-induced seizures at 30 mg/kg, ip after 4 hrs; assay type: functional, organism-based; design: dose 30 mg/kg; summary of the method: as §3
Mus musculus [11] = assay: Anticonvulsant activity in albino mouse assessed as protection against subcutaneous pentetrazole-induced seizures at 100 mg/kg, ip after 0.5 hrs; assay type: functional, organism-based; design: dose 100 mg/kg; summary of the method: as §3
Mus musculus [12] = assay: Anticonvulsant activity in albino mouse assessed as protection against subcutaneous pentetrazole-induced seizures at 30 mg/kg, ip after 0.5 hrs; assay type: functional, organism-based; design: dose 30 mg/kg; summary of the method: as §3
Mus musculus [13] = assay: Anticonvulsant activity in albino mouse assessed as protection against maximal electroshock-induced seizures at 300 mg/kg, ip after 4 hrs; assay type: functional, organism-based; design: dose 300 mg/kg
Summary of the method: (§4)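 Male albino mice (Carworth Farms No. 1) were given the compound ip as a suspension in 0.5% methylcellulose at 3–300 mg/kg. MES testing was at 0.5 and 4 h, sometimes also at 0.25 and 1 h. Current was 60 Hz, 50 mA, 0.2 s via corneal electrodes, with saline eye drops. Protection meant no hindlimb tonic extension, scored as protected/tested.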

Mus musculus [14] = assay: Anticonvulsant activity in albino mouse assessed as protection against maximal electroshock-induced seizures at 100 mg/kg, ip after 4 hrs; assay type: functional, organism-based; design: dose 100 mg/kg; summary of the method: as §4
Mus musculus [15] = assay: Anticonvulsant activity in albino mouse assessed as protection against maximal electroshock-induced seizures at 30 mg/kg, ip after 4 hrs; assay type: functional, organism-based; design: dose 30 mg/kg; summary of the method: as §4
Mus musculus [16] = assay: Anticonvulsant activity in albino mouse assessed as protection against maximal electroshock-induced seizures at 300 mg/kg, ip after 0.5 hrs; assay type: functional, organism-based; design: dose 300 mg/kg; summary of the method: as §4
Mus musculus [17] = assay: Anticonvulsant activity in albino mouse assessed as protection against maximal electroshock-induced seizures at 100 mg/kg, ip after 0.5 hrs; assay type: functional, organism-based; design: dose 100 mg/kg; summary of the method: as §4
Mus musculus [18] = assay: Anticonvulsant activity in albino mouse assessed as protection against maximal electroshock-induced seizures at 30 mg/kg, ip after 0.5 hrs; assay type: functional, organism-based; design: dose 30 mg/kg; summary of the method: as §4
Mus musculus [19] = assay: Neurotoxicity in albino mouse assessed as minimal motor impairment at 30 mg/kg, ip after 0.5 hrs by rotorod test; assay type: toxicity, organism-based; design: dose 30 mg/kg, route intraperitoneal; conditions: in vivo; summary of the method: as §2
Rattus norvegicus [20] = assay: Neurotoxicity in Sprague-Dawley rat assessed as minimal motor impairment at 30 mg/kg, po after 2 hrs by rotorod test; conditions: in vivo
Rattus norvegicus [21] = assay: Neurotoxicity in Sprague-Dawley rat assessed as minimal motor impairment at 30 mg/kg, po after 0.25 hrs by rotorod test; conditions: in vivo
Rattus norvegicus [22] = assay: Anticonvulsant activity in Sprague-Dawley rat assessed as protection against maximal electroshock-induced seizures at 30 mg/kg, po after 2 hrs; assay type: functional, organism-based; design: dose 30 mg/kg; summary of the method: as §1
Rattus norvegicus [23] = assay: Anticonvulsant activity in Sprague-Dawley rat assessed as protection against maximal electroshock-induced seizures at 30 mg/kg, po after 0.5 hrs; assay type: functional, organism-based; design: dose 30 mg/kg; summary of the method: as §1
Mus musculus [24] = assay: Anticonvulsant activity in albino mouse assessed as protection against subcutaneous pentetrazole-induced seizures at 300 mg/kg, ip after 4 hrs; assay type: functional, organism-based; design: dose 300 mg/kg; summary of the method: as §3
Rattus norvegicus [25] = assay: Neurotoxicity in Sprague-Dawley rat assessed as minimal motor impairment at 30 mg/kg, po after 1 hr by rotorod test; conditions: in vivo
Rattus norvegicus [26] = assay: Neurotoxicity in Sprague-Dawley rat assessed as minimal motor impairment at 30 mg/kg, po after 4 hrs by rotorod test; conditions: in vivo
Rattus norvegicus [27] = assay: Neurotoxicity in Sprague-Dawley rat assessed as minimal motor impairment at 30 mg/kg, po after 0.5 hrs by rotorod test; conditions: in vivo
Mus musculus [28] = assay: Neurotoxicity in albino mouse assessed as minimal motor impairment at 100 mg/kg, ip after 0.25 hrs by rotorod test; assay type: toxicity, organism-based; design: dose 100 mg/kg, route intraperitoneal; conditions: in vivo; summary of the method: as §2
Mus musculus [29] = assay: Anticonvulsant activity in albino mouse assessed as protection against maximal electroshock-induced seizures at 100 mg/kg, ip after 1 hr; assay type: functional, organism-based; design: dose 100 mg/kg; summary of the method: as §4
Mus musculus [30] = assay: Neurotoxicity in albino mouse assessed as minimal motor impairment at 100 mg/kg, ip after 0.5 hrs by rotorod test; assay type: toxicity, organism-based; design: dose 100 mg/kg, route intraperitoneal; conditions: in vivo; summary of the method: as §2

Measured: Activity

COc1ccc2c(=O)c3cccc(CN[C@H](C)CO)c3oc2c1
Toxic: Mus musculus [4] | Mus musculus [7]
Non-toxic: Mus musculus [5] | Mus musculus [6] | Mus musculus [19] | Rattus norvegicus [20] | Rattus norvegicus [21]
inactive: Rattus norvegicus [1] | Rattus norvegicus [2] | Rattus norvegicus [3] | Mus musculus [8] | Mus musculus [9] | Mus musculus [10] | Mus musculus [11] | Mus musculus [12] | Mus musculus [14] | Mus musculus [15] | Mus musculus [17] | Mus musculus [18]
active: Mus musculus [13] | Mus musculus [16]

COc1ccc2c(=O)c3cccc(CN[C@@H](C)CO)c3oc2c1
Non-toxic: Mus musculus [4] | Mus musculus [5] | Mus musculus [6] | Mus musculus [19] | Rattus norvegicus [25] | Rattus norvegicus [26] | Rattus norvegicus [20] | Rattus norvegicus [27] | Rattus norvegicus [21]
active: Mus musculus [13]
inactive: Rattus norvegicus [1] | Rattus norvegicus [22] | Rattus norvegicus [23] | Rattus norvegicus [3] | Mus musculus [24] | Mus musculus [8] | Mus musculus [9] | Mus musculus [10] | Mus musculus [11] | Mus musculus [12] | Mus musculus [14] | Mus musculus [15] | Mus musculus [16] | Mus musculus [18]

COc1ccc2c(=O)c3cccc(CNC(C)CO)c3oc2c1.Cl (racemic)
inactive: Rattus norvegicus [22] | Rattus norvegicus [2] | Rattus norvegicus [3] | Mus musculus [10] | Mus musculus [11] | Mus musculus [12] | Mus musculus [14] | Mus musculus [15] | Mus musculus [18]
Toxic: Mus musculus [5] | Mus musculus [7]
Non-toxic: Mus musculus [6] | Mus musculus [19] | Rattus norvegicus [25] | Rattus norvegicus [26] | Rattus norvegicus [20] | Rattus norvegicus [27] | Rattus norvegicus [21]

CC(C)(CO)NCc1ccc2oc3ccc(Cl)cc3c(=O)c2c1
Non-toxic: Mus musculus [4] | Mus musculus [5] | Mus musculus [28] | Mus musculus [19]
inactive: Mus musculus [24] | Mus musculus [8] | Mus musculus [9] | Mus musculus [10] | Mus musculus [11] | Mus musculus [12] | Mus musculus [14] | Mus musculus [15] | Mus musculus [29] | Mus musculus [17] | Mus musculus [18]
active: Mus musculus [13] | Mus musculus [16]

CN(Cc1ccc2oc3ccc(Cl)cc3c(=O)c2c1)C(C)(C)CO
Non-toxic: Mus musculus [4] | Mus musculus [5] | Mus musculus [6] | Rattus norvegicus [25] | Rattus norvegicus [26] | Rattus norvegicus [20] | Rattus norvegicus [27] | Rattus norvegicus [21]
active: Mus musculus [13] | Mus musculus [16]
inactive: Rattus norvegicus [1] | Rattus norvegicus [22] | Rattus norvegicus [2] | Rattus norvegicus [23] | Rattus norvegicus [3] | Mus musculus [24] | Mus musculus [8] | Mus musculus [9] | Mus musculus [10] | Mus musculus [11] | Mus musculus [12] | Mus musculus [15] | Mus musculus [18]

CCC(CO)NCc1cccc2c(=O)c3ccc(OC)cc3oc12 (racemic)
active: Mus musculus [16] | Mus musculus [17]
inactive: Rattus norvegicus [1] | Rattus norvegicus [22] | Rattus norvegicus [2] | Rattus norvegicus [23] | Rattus norvegicus [3] | Mus musculus [8] | Mus musculus [10] | Mus musculus [11] | Mus musculus [12] | Mus musculus [14] | Mus musculus [15] | Mus musculus [18]
Non-toxic: Mus musculus [5] | Mus musculus [6] | Mus musculus [19] | Rattus norvegicus [25] | Rattus norvegicus [26] | Rattus norvegicus [20] | Rattus norvegicus [27] | Rattus norvegicus [21]
Toxic: Mus musculus [4] | Mus musculus [7] | Mus musculus [30]
